System: MS2 coat protein
Test: apparent Kd, MS2 coat protein; higher = weaker binding; RNA-MaP array
Method in brief: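 Designed RNAs were produced on an Illumina sequencing chip by transcription of sequenced DNA templates. Binding to fluorescently labeled MS2 coat protein (1.5 nM to 3 μM) was measured at room temperature with or without input ligand. The apparent Kd is the median of per-cluster binding-curve fits. Designs were excluded when measured on fewer than 10 clusters.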

[1] = designed as: OFF switch for flavin mononucleotide, no ligand
[2] = ligand present: flavin mononucleotide, designed as: OFF switch for flavin mononucleotide
[3] = designed as: ON switch for flavin mononucleotide, no ligand
[4] = ligand present: flavin mononucleotide, designed as: ON switch for flavin mononucleotide
[5] = designed as: OFF switch for tryptophan, no ligand
[6] = ligand present: tryptophan, designed as: OFF switch for tryptophan
[7] = designed as: OFF switch for theophylline, no ligand
[8] = ligand present: theophylline, designed as: OFF switch for theophylline

| Sequence | apparent Kd [1] | apparent Kd [2] | other results |
| --- | --- | --- | --- |
| AGAAUGUCAGGAUAUACUCGCUAUGUCGCCAAGUCACGCCGACAUGAGGAUCACCCAUGUAGAAGGGACAAGUA | 12.9 nM | 11.7 nM | – |
| AGAGAAAAGUAACAUGAGGAUCACCCAUGUAUCCCACGAGUCAGAAGGAGCGGGUUGAUACGAGGCUAGGAUAUGAAGAGUCAU | – | – | apparent Kd [3]: 153 nM; apparent Kd [4]: 98.7 nM |
| AGAGCGAAUCUAACAUGAGGAUCACCCAUGUGUUAUGUUCACGAGGAUAUGUAGUCACUUAGGCGACAGAAGGCGUUCCAAGUA | 29.3 nM | 22 nM | – |
| AGCGAUGACUGAGGAUAUGCUGUUAGGACAUUGCAACAUGAGGAUCACCCAUGUGAAGGCCGUCAGCAGAAGGCAGUACGUGGA | – | – | apparent Kd [3]: 6.08 nM; apparent Kd [4]: 4.75 nM |
| AGCGCGAAUAGAUCCAAAGUUAUUAGUGAGCGAGGACCGGUACGGCCGCCACUCGUGGCUCUACAUGAGGAUCACCCAUGUACAU | – | – | apparent Kd [5]: 354 nM; apparent Kd [6]: 432 nM |
| AGCGUUGCAGAGAAGGCGGUAUGAGUUACGCUCUCACACAUGAGGAUCACCCAUGUAAUGACGUCCGAGGAUAUCUCACAACUC | 5.47 nM | 5.81 nM | – |
| AGGAAUAAGACAGGAUAUCGUAAAAUAUAAAACCGAGAAGGGUCACAUGAGGAUCACCCAUGUGUUCCAACGGUGAUCCCUAGA | 64.9 nM | 68.2 nM | – |
| AGUAAAAGAGGAUAUACAUGAGGAUCACCCAUGUUGGCGCAGACAAUCGAUGCAUCGAGUAGAAGGCUUUCAAU | 21.3 nM | 17.1 nM | – |
| AGUAACGGAACAUGAGGAUCACCCAUGUCAAAAGAUAAGACAAAGGAUAUCAGAUAAAGACCAAAUGAGAAGGUUGGAAGACAA | – | – | apparent Kd [3]: 43 nM; apparent Kd [4]: 31.4 nM |
| AGUGUAAUAUAAGGAUAUAACCGCACAAGAAUGUUAGAAGGUAUUUUACAUGAGGAUCACCCAUGUGAAUGUAGUCCUCACUAU | 9.6 nM | 10.5 nM | – |
| AUAAAACAUGAGGAUCACCCAUGUAUAGAAAGCGCAGGAUAUAGGUGAUCAUAGUACUAUCAAGAAGGGCGGAACC | – | – | apparent Kd [3]: 217 nM; apparent Kd [4]: 184 nM |
| AUAACAGUGUCGGCCGCCACUAGAACACAUGAGGAUCACCCAUGUGGUGGUACCUCCUAAGACGAUAGGACCGGGACCCAUCUAC | – | – | apparent Kd [5]: 134 nM; apparent Kd [6]: 95.2 nM |
| AUACAACAUGAGGAUCACCCAUGUGCUUAAGUUAAAGGAUAUCUAGUGGAUUACAUGCGUAGAGAAGGUUAUUUUA | – | – | apparent Kd [3]: 12.2 nM; apparent Kd [4]: 8.55 nM |
| AUCAAGUGAGGAUAUCCGUAGACUCCUAAUCAGCGACUCAAGGAGAAGGCACAUGAGGAUCACCCAUGUUAGAU | 19.6 nM | 20.8 nM | – |
| AUCAAUCUAGGAUAUACAUGAGGAUCACCCAUGUCUUCAACCAAGGGCUCCACGACCUGUAGAAGGAGACAAAA | 27 nM | 22 nM | – |
| AUCAGUCAAGAAGGAUAUGCAAUAUCCUGGCACGUAGACAUGAGGAUCACCCAUGUGCAGGCUAAGCAGAAGGUCUUAGAAGGU | 16 nM | 9.8 nM | – |
| AUGAAACAUGAGGAUCACCCAUGUGAGGAUAUGGUCUCGAACAAAAUACAAACACCAUCCAGAAGGCACAUGAA | 29.8 nM | 27.7 nM | – |
| AUGCGCUAUAUGGAUACCAGUAUGAUAAUUGACAUGAGGAUCACCCAUGUGAGCUCUACCUACCCUUGGCAGCCAACCCUAUUUG | – | – | apparent Kd (designed as: ON switch for theophylline, no ligand): 21.9 nM; apparent Kd (ligand present: theophylline, designed as: ON switch for theophylline): 22.9 nM |
| AUGGUGUCUUAAGGAUAUGCUCGACAUGAGGAUCACCCAUGUGCCUCGUUUUCCCAACCGAGGUCGCAGAAGGUAAGUGACGUG | – | – | apparent Kd [3]: 313 nM; apparent Kd [4]: 37 nM |
| AUUAGGCUGCAGGAUAUGAAUCAUGUAACAAUUUCAGAAGGGCAUACAUGAGGAUCACCCAUGUAGUGAUCCGC | 109 nM | 220 nM | – |
| AUUAUGUAAGGAUAUCGAGAAAUAAAGAAUCUAGUCAGCCACGAGAAGGAACAUGAGGAUCACCCAUGUGGAUA | 13.8 nM | 12.2 nM | – |
| AUUUGGCGUAGUGUUGCUCGUGGGAUAAAACGAGGACCGGUACGGCCGCCACUCGAUGAUUAACAUGAGGAUCACCCAUGUAAAU | – | – | apparent Kd [5]: 24.6 nM; apparent Kd [6]: 104 nM |
| CAAGAGUUGUACAUUGUGAGGCGUCGGGAACGAGGACCGGUACGGCCGCCACUCGAAAAUUAACAUGAGGAUCACCCAUGUACAC | – | – | apparent Kd [5]: 70.8 nM; apparent Kd [6]: 47.7 nM |
| CAAGCGCAUAAGUACGCAACUACAUGAGGAUCACCCAUGUGAAGAAGGGCACAUCUAUCCCACGUGCAGGAUAUUCUCCAAUUU | – | – | apparent Kd [3]: 44.8 nM; apparent Kd [4]: 51 nM |
| CAAUGGCAGUUGCAGGAUAUUCGGCCGGACACAUGAGGAUCACCCAUGUAGGUUCUCCCAUGGAUGAAGAAGGGCACAACAGAAAC | – | – | apparent Kd [3]: 134 nM; apparent Kd [4]: 66.4 nM |
| CACAUGAGGAUCACCCAUGUCUACGAAAGAUGUAGGGAAAAGAGAAGGUGGAGGGAACUGCCAGCCAAGGAUAUCUGCACUCGA | 31.8 nM | 33.3 nM | – |
| CACCAAUUUCGAGGAUAUACGGCCGGUUAACAUUCGUCUUACAUGAGGAUCACCCAUGUGUUCGCGUAGAAGGCGAUUCUUAAU | – | – | apparent Kd [3]: 35.4 nM; apparent Kd [4]: 31.2 nM |

| Sequence | apparent Kd [1] | apparent Kd [2] | other results |
| --- | --- | --- | --- |
| CACCCUAAAGGAUAUACAGCAUAGAAAACGGGUAAGUCUAAACAUGAGGAUCACCCAUGUAGAAGGUUAGAAUU | 14.8 nM | 14.5 nM | – |
| CAGAACAUGAGGAUCACCCAUGUAAACGACCGAGGACCGGUACGGCCGCCACUCGAUAUGUCUUGAGGGAGAUAUGGAUUCACAU | – | – | apparent Kd (designed as: ON switch for tryptophan, no ligand): 39.9 nM; apparent Kd (ligand present: tryptophan, designed as: ON switch for tryptophan): 38.3 nM |
| CAGUGCGACUCAGGAUAUCAGAACACUAAGGCGUGAGAAGGGAGAACGACACAUGAGGAUCACCCAUGUUAGAGGGAAUGCAUG | 37.6 nM | 43.7 nM | – |
| CAUAGAGCUAAGAAGGCGUACGGAGACAGCAUACGAGGAUAUUAACGUCCAUGAACAUGAGGAUCACCCAUGUCGAAAACCAAA | – | – | apparent Kd [3]: 8.42 nM; apparent Kd [4]: 8.15 nM |
| CAUCAGAGUGUCAGGAUAUGUUCAAAUAACUCGGGACAGAAGGGACAUGAGGAUCACCCAUGUGCAUAAAUUUA | 18.4 nM | 46.9 nM | – |
| CCGAGGGUAGGAUAUUAGCACUUCUACAUGAGGAUCACCCAUGUACCUCAUCAUGAUGCCUAAGAAGGACCAGUGU | 65.7 nM | 158 nM | – |
| CCGCCACGUCAAGGAUAUGCACGGGAGCCCGUAGCAGAAGGUGAGGCGAACGCCAUCCCACAUGAGGAUCACCCAUGUACGGGC | – | – | apparent Kd [3]: 786 nM; apparent Kd [4]: 202 nM |
| CCUAUUCCUACGGAUACCAGACGAUCCGUGGCGUGUGUGAACAUGAGGAUCACCCAUGUAGUCCCUUGGCAGCCGAUGCGGGUAA | – | – | apparent Kd [7]: 34.3 nM; apparent Kd [8]: 132 nM |
| CCUCAAAUGACAUGAGGAUCACCCAUGUAGCGCACAACCGCUAGAAGGACGACAAAGUCUUAUGCGUAGGAUAUAGCGAGCGCG | – | – | apparent Kd [3]: 132 nM; apparent Kd [4]: 133 nM |
| CCUGAACGGGACAUGAGGAUCACCCAUGUAUGAGACUCAAAGAAGGAUAUCUUACAUACAGUUCGAGAGAAGGUCUAGCAAACG | 86.5 nM | 54.9 nM | – |
| CCUUAAGCAUAAGGAUAUAAGUUUUGACUAAGUUUAGAAGGUAUGCUUGCAAGAUCCGGCAAUAACAUGAGGAUCACCCAUGUG | 27.6 nM | 21.3 nM | – |
| CCUUAGAUACAUGAGGAUCACCCAUGUCACCAGCAACCUGACGAGGAUAUAUAGGCCAAAUAACUAUAGAAGGCGUUGACCCAA | – | – | apparent Kd [3]: 20.5 nM; apparent Kd [4]: 12.4 nM |
| CGCAAUUCCUGAGGAUAUUGGCAGCGACAUGAGGAUCACCCAUGUGACCAUUUGGUGUUUUGUGUCAAGAAGGCAGCCCAUGAG | 44.9 nM | 33.8 nM | – |
| CGCACACAGCAACCAAAAUAAACAUGAGGAUCACCCAUGUCACAGGAUAUGGCGAACCCAGGCGACCAGAAGGGUGUAAACACA | – | – | apparent Kd [3]: 26.6 nM; apparent Kd [4]: 18.6 nM |
| CGGUUACUAGGAUAUACAUGAGGAUCACCCAUGUGACCUCCCGUCACGCGUGUACUGGGUAGAAGGAGUCAGGU | 24.8 nM | 34.8 nM | – |
| CGUCAGUAAGGAUAUACCCGCACUUAACACGAGCGUCGUCGGUAGAAGGUACAUGAGGAUCACCCAUGUAGAAA | 7.84 nM | 8.95 nM | – |
| CGUCUAGUUGAGAAGGAUUCGGCGUCGGUCAUGUUAAUCUGGAAACAUGAGGAUCACCCAUGUCAAUAGGAUAUCAGGGCACUA | 11.2 nM | 12.8 nM | – |
| CGUGAAUACGAAGGAUAUGAAACAUGAGGAUCACCCAUGUAAGGUUUAAGCGACGGCUUGACAGGUCAGAAGGUCGUCCGCAUG | – | – | apparent Kd [3]: 42.2 nM; apparent Kd [4]: 27.8 nM |
| CUACUCAUAGGAUAUGAAGCCCGAGACAUGAGGAUCACCCAUGUAUGAUCUACUGUGCGCUCAGAAGGAUGCAGUA | 23.9 nM | 13.4 nM | – |
| CUAGAAGACACGGAGGAUAUGUUGUGUAUUACAUGAGGAUCACCCAUGUUCGGAAGUACCGAUUGACAGAAGGCCGUGCAAUCGCU | – | – | apparent Kd [3]: 6.66 nM; apparent Kd [4]: 5.73 nM |
| CUCGAGUCAGGAUAUAUUAACAGAACUUCCUAAAUGGACGAAUAGAAGGGACAUGAGGAUCACCCAUGUUUGGC | 11.8 nM | 11 nM | – |
| CUGACGUCAGGAUAUGCUAAUAAACAACAUAAAAGACAAGUGCAGAAGGGACAUGAGGAUCACCCAUGUGAAAA | 14.6 nM | 15.3 nM | – |
| CUGAGGUUAGGAUAUCUUCUGUUAUCUUCACGAUGAUAAACAGAGAAGGAACAUGAGGAUCACCCAUGUGGUCU | 135 nM | 99.8 nM | – |
| CUGCCACAGAUAGAUACCAGAGGCGUGCAAGCUACAGCUCACAUGAGGAUCACCCAUGUUCUCCCUUGGCAGCUACGGUGUAAGG | – | – | apparent Kd [7]: 16.6 nM; apparent Kd [8]: 17.4 nM |
| CUGGUUGUCAAAGGAUAUAAACGAUCACAUGAGGAUCACCCAUGUCUCCCUAUGUUAAUAAGCGCUUAGAAGGUUGAGCCAGCC | 31.3 nM | 34.4 nM | – |
| CUUUACUGAGGAUAUACGCAGAUCUAGAUAUCGUAAUACGAACAUGAGGAUCACCCAUGUAGAAGGCAGGCCGA | 12.4 nM | 24.1 nM | – |
| GAACAGCGGCAGAAGGACUCGCGAUUGUGUACGAACAUGAGGAUCACCCAUGUGUGAGUAUUCCAGUAGGAUAUGCGUUCUAUA | 17.2 nM | 12.1 nM | – |
